A selection: hits, their analogues and other compounds. The true share with any hit is near 1.4%.
GSIS activator = primary screen for activators of insulin secretion dependent on glucose, INS-1E cells, GLuc reporter luminescence; INS-1E GLuc reporter insulin secretion, 2-3 h; activation, % at 16.6 µM; actives 0.61% (n = 370,000); AID 743287;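 active = lowest replicate activation of at least 40%, so every replicate reaches that level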
Env fusion inh = inhibitors of HIV Env-mediated cell fusion | HeLa-JRFL Env/CEM21 cell fusion, luciferase | inhibition, % at 12.3 µM | actives 1.1% (n = 360,000) | AID 651610;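 active = mean replicate inhibition score of at least 50 and every replicate individually at or above 50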
STK33 kinase inh = human STK33 kinase inhibition; Q9BYT3; purified STK33, MBP phosphorylation, ADP-Glo luminescence; inhibition, % at 10 µM; actives 0.073% (n = 320,000); AID 2661;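 active = inhibition at or above 25%, using the most active replicate where run in duplicate; inactive = inhibition below 25%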
GSK3A inh = inhibitors of human GSK-3 alpha kinase; ADP-Glo luminescence, 60 min; P49840; inhibition, % at 10 µM; actives 0.1% (n = 320,000);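 active = more than half of replicates show inhibition above 20%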;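 also: GST-tagged GSK-3 alpha with peptide substrate and 25 µM ATP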
Target sequence (P49840 whole entry, looked up): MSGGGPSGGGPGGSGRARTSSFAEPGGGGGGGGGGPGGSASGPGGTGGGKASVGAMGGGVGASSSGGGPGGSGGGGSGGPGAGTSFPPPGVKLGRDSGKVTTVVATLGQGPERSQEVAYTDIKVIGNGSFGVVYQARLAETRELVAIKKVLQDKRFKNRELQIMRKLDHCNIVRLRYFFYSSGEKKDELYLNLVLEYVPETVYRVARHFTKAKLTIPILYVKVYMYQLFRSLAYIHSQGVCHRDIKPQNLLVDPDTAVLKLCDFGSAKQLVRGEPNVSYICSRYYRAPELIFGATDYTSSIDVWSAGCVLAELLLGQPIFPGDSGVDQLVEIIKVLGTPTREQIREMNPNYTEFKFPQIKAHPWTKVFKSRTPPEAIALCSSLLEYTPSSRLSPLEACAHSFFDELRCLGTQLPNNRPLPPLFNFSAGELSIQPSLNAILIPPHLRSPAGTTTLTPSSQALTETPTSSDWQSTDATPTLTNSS
GSK3B inh = blocks human GSK3beta kinase activity. GST-GSK3beta kinase, ADP-Glo luminescence, 60 min; hits give low values. activity score (negative = inhibition), % at 10 µM. actives 0.038% (n = 300,000);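 active = more than half of replicate wells score below -50%, meaning over 50% inhibition versus plate controls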
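Test system – GST-tagged human GSK3beta kinase, cell-free · Incubation – 60 min enzyme reaction, room temperature · Signal – ADP-Glo luminescence · Also added – peptide substrate and ATP at 25 µM · Controls – DMSO neutral wells and GW8510 at 20 µM as positive · Buffer or medium – Tris/MgCl2 kinase buffer · Measure – Luminescence-derived activity versus plate DMSO and GW8510 wells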
CDK5 p35 inh = inhibitors of human CDK5/p35 kinase; Q00535+Q15078; Recombinant CDK5/p35, ADP-Glo luminescence, 60 min; inhibition, % at 10 µM; actives 0.01% (n = 330,000); AID 488839;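 active = highest replicate inhibition of at least 50% and at least 75% of replicates reaching 50%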
Of the large screens only hits and unclear results are named; the others gave an inactive call; [ ] = remark or other dose.

COC(=O)Cn1cc(C#N)c2ccccc21	GSIS activator 70 (no result: Env fusion inh)
O=C(c1cccnc1)N1C[C@@H]2[C@H](c3ccccc31)[C@H](CO)N2C(=O)Nc1ccccc1F	none (no result: Env fusion inh, STK33 kinase inh, GSK3A inh, GSK3B inh, CDK5 p35 inh)
OCCCNc1nc(-c2ccc(Cl)cc2)nc2ccccc12	GSIS activator 58
COC(=O)[C@H](C(C)C)N(Cc1ccccc1)S(=O)(=O)CCN1CCCC1	none (no result: STK33 kinase inh, GSK3A inh, GSK3B inh)
CC(C)C[C@@]12C(=O)N(c3ccc(Br)cc3)C(=O)N1[C@H](c1ccc(Br)cc1)[C@@H]1C(=O)N(C(C)(C)C)C(=O)[C@@H]12	Env fusion inh 79.8
CCCNC(=O)[C@@H]1[C@@H](CO)[C@@H]2Cn3c(ccc(C4=CCCCC4)c3=O)[C@H]1N2C(=O)CC	none (no result: Env fusion inh, STK33 kinase inh, GSK3A inh, GSK3B inh, CDK5 p35 inh)
CNC[C@H]1Oc2cc(-c3cccc(C(=O)N(C)C)c3)ccc2S(=O)(=O)N([C@@H](C)CO)C[C@H]1C	none (no result: STK33 kinase inh, GSK3A inh, GSK3B inh, CDK5 p35 inh)
Cc1noc(C)c1NC(=O)N(C)C[C@@H]1Oc2ncc(C#CC(C)C)cc2C(=O)N([C@@H](C)CO)C[C@H]1C	none (no result: STK33 kinase inh, GSK3A inh, GSK3B inh, CDK5 p35 inh)
C[C@@H]1CN([C@@H](C)CO)C(=O)Cc2cc(NS(=O)(=O)c3ccc(F)cc3)ccc2O[C@H]1CN(C)CC1CC1	none (no result: Env fusion inh, STK33 kinase inh, GSK3A inh, GSK3B inh, CDK5 p35 inh)
C[C@H](CO)N1C[C@H](C)[C@H](CN(C)S(=O)(=O)c2ccc(F)cc2)Oc2ccc(NS(=O)(=O)c3ccc(Cl)cc3)cc2CC1=O	Env fusion inh 59[16.7 µM] (no result: STK33 kinase inh, GSK3A inh, GSK3B inh, CDK5 p35 inh)
O=C(NCc1ccc(Cl)cc1)C(=O)NCC(c1cccnc1)N1CCN(c2ccc(F)cc2)CC1 (configuration not stated)	Env fusion inh 62.4 (no result: GSK3A inh)
C[C@@H]1CCCCO[C@@H](CN(C)CC2CCCCC2)[C@H](C)CN([C@H](C)CO)C(=O)c2cc(NC(=O)NC3CCCCC3)ccc2O1	Env fusion inh 70[16.7 µM] (no result: STK33 kinase inh, GSK3A inh, GSK3B inh, CDK5 p35 inh)
NC(=S)n1[nH]c(-c2ccc([N+](=O)[O-])cc2)c(N=Nc2ccccc2[N+](=O)[O-])c1=O	none (no result: STK33 kinase inh, GSK3A inh, GSK3B inh)
COc1ccc(NC(=O)c2cc(CC(C)C)nc3ccccc23)cc1	Env fusion inh 77.6 (no result: GSIS activator)
COc1ccc(CC(=O)Oc2ccc(C)cc2C)cc1	none
CC=Cc1ccc2n(c1=O)C[C@@H]1[C@@H](CO)[C@H](C(=O)N3CCC(Cc4ccccc4)CC3)N(C)[C@H]21 (mixture of isomers)	none (no result: STK33 kinase inh, GSK3A inh, GSK3B inh, CDK5 p35 inh)
CCN1CCN(c2cc(C)c3cc(NC(=O)c4ccc(Br)o4)ccc3n2)CC1	STK33 kinase inh 28.8
CCCN(C(=O)CCc1cn(CCC)c2ccccc12)c1ccc(Oc2cccnc2)cc1	Env fusion inh 70 (no result: STK33 kinase inh, GSK3A inh, GSK3B inh, CDK5 p35 inh)
CO[C@@H]1CN(C)C(=O)c2cc(NC(=O)c3ccccc3)ccc2OC[C@@H](C)N(C(C)=O)C[C@H]1C	none (no result: Env fusion inh, STK33 kinase inh, GSK3A inh, GSK3B inh, CDK5 p35 inh)
CC(C)NC(=O)NCC[C@@H]1CC[C@H](NS(=O)(=O)c2ccccc2)[C@H](CO)O1	none (no result: Env fusion inh, STK33 kinase inh, GSK3A inh, GSK3B inh, CDK5 p35 inh)
C[C@@H]1CN([C@H](C)CO)S(=O)(=O)c2ccc(-c3ccc(F)cc3)cc2O[C@H]1CN(C)Cc1cccc(F)c1	GSIS activator 58 (no result: STK33 kinase inh, GSK3A inh, GSK3B inh, CDK5 p35 inh)
O=C(c1cccc(C(F)(F)F)c1)N1CCc2c([nH]c3ccccc23)C1C(F)(F)F (configuration not stated)	Env fusion inh 85.6
COc1ccc(OC)c(C2=Nn3c(nnc3-c3ccncc3)SC2)c1	GSIS activator 41
COc1ccc(C)cc1-n1cnc2sc(C)c(C)c2c1=O	none (no result: STK33 kinase inh, GSK3A inh, GSK3B inh, CDK5 p35 inh)
CC(=O)N[C@H]1CC[C@H](CC(=O)NCc2ccc(Cl)cc2)O[C@H]1CO	none (no result: STK33 kinase inh, GSK3A inh, GSK3B inh, CDK5 p35 inh)
CC(=O)Nc1ccc(-c2nnc(SCC(=O)Nc3ccc4c(c3)oc3ccccc34)n2C)cc1	none (no result: GSIS activator)
CCC(=O)Nc1sc(Cc2ccc3c(c2)OCO3)c(C)c1C(N)=O	GSIS activator 67
CC=Cc1ccc2n(c1=O)C[C@@H]1[C@@H](CO)[C@H](C(=O)NCCC)[C@H]2N1C(=O)c1ccccc1 (mixture of isomers)	none (no result: Env fusion inh, STK33 kinase inh, GSK3A inh, GSK3B inh, CDK5 p35 inh)
CN(C)CCCNC(=O)[C@H]1[C@H](CO)[C@H]2Cn3c(ccc(C4=CCCC4)c3=O)[C@H]2N1CCC(F)(F)F	Env fusion inh 57[16.7 µM] (no result: STK33 kinase inh, GSK3A inh, GSK3B inh, CDK5 p35 inh)
COc1cc(/C=C/C(=O)NC(=O)c2ccccc2O)ccc1O	none
C[C@@H]1CN([C@@H](C)CO)C(=O)Cc2cc(NC(=O)Nc3cccc4ccccc34)ccc2O[C@H]1CN(C)S(=O)(=O)c1ccccc1	none (no result: STK33 kinase inh, GSK3A inh, GSK3B inh, CDK5 p35 inh)
CC(C)(C)c1ccc(Cn2nnc3c(=O)[nH]c(C4CCCN(C(=O)Cc5cccs5)C4)nc32)cc1 (configuration not stated)	Env fusion inh 63.4
CN(C)CC(=O)Nc1ccc2c(c1)[C@@H]1C[C@H](CC(=O)NCc3ccc4c(c3)OCO4)O[C@H](CO)[C@@H]1O2	none (no result: STK33 kinase inh, GSK3A inh, GSK3B inh, CDK5 p35 inh)
